IMP-1 inhibitor: blocks Pseudomonas aeruginosa IMP-1 metallo-beta-lactamase | purified IMP-1, nitrocefin hydrolysis, epi-absorbance fluorescence | inhibition, % at 5.6 µM | 290,000 compounds, 0.45% hits;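 active means inhibition above the mean plus 3 SD of all compounds in the same screening run, cut at about 4.5% in these data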;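 further: 0% = IMP-1 with DMSO and 100% = DMSO wells lacking enzyme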
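System: purified recombinant IMP-1 beta-lactamase. Medium: Zinc- and detergent-supplemented HEPES buffer, pH 7.1. Compound: one 5.6 µM dose […]. Schedule: 15 min preincubation plus 25 min reaction at 25 °C. Technique: Epi-absorbance fluorescence, 480 nm excitation, 530 nm emission.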
TRPN1 ag: activates the zebrafish TRPN1 channel; HEK293 zebrafish TRPN1-YFP, Fluo-8 calcium fluorescence; 100% = response to 87 µM carbachol; 220,000 compounds, 0.18% hits; activation, % at 3 µM; AID 1424;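 active means activation above its plate's cutoff, the mean activation of test wells on that plate plus 3 SD, cut at about 19% in these data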;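 further: 0% = DMSO alone and 100% = 87 µM carbachol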
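Material – zebrafish TRPN1-YFP in HEK293 cells · Doses – 3 µM single point · Schedule – dye 1 h 37 °C plus 30 min RT · Signal – Fluo-8 calcium fluorescence, excitation 470-495 nm, emission 515-575 nm · Read-out – % activation versus carbachol response · Control set – carbachol high, DMSO low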
CRFBP-R2 agonist: agonists of human CRF-binding protein/CRF-R2 receptor complex; HEK293 CRF-R2/CRF-BP, calcium dye fluorescence (FLIPR); percent of saturating CRF peptide response; activation, % at 13.2 µM; 350,000 compounds, 0.46% hits;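 active means activation of at least 50%, plus an integration ratio under a set limit after plate pattern correction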;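 further: plate controls were neutral control wells without compound for no effect and CRF at EC100 for full effect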
VIM-2 inhibitor: blocks Pseudomonas aeruginosa VIM-2 metallo-beta-lactamase. AID 1527. purified VIM-2, nitrocefin hydrolysis, epi-absorbance fluorescence. inhibition, % at 5.6 µM. 290,000 compounds, 0.89% hits;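 active means inhibition above the mean of all tested compounds plus 3 SD, cutoff set per screening run, cut at about 7.5% in these data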;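 further: red hydrolysis product quenches plate fluorescence so inhibitors raise well fluorescence; 0% = enzyme with DMSO and 100% = DMSO without enzyme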
CRFR2-BP antag: CRF-BP/CRF-R2 complex antagonism. HEK293 CRF-R2/CRF-BP, CRF-induced calcium fluorescence. inhibition, % at 11.8 µM. 350,000 compounds, 0.59% hits. AID 588475;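 active means inhibition of the ligand-induced calcium signal above about 50% at the single tested concentration, limit read from the data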
TRPML3 ag: human mucolipin-3 channel agonism; Q8TDD5; HEK293 TRPML3-YFP, Fluo-8 calcium fluorescence; 100% = the carbachol control signal; activation, % at 3 µM; 220,000 compounds, 0.29% hits; AID 1448;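 active means activation above its plate's cutoff, the mean activation of the plate's test wells plus 3 SD, cut at about 12% in these data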;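 further: 0% = DMSO only wells and 100% = carbachol wells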
Target sequence (Q8TDD5 whole entry, looked up): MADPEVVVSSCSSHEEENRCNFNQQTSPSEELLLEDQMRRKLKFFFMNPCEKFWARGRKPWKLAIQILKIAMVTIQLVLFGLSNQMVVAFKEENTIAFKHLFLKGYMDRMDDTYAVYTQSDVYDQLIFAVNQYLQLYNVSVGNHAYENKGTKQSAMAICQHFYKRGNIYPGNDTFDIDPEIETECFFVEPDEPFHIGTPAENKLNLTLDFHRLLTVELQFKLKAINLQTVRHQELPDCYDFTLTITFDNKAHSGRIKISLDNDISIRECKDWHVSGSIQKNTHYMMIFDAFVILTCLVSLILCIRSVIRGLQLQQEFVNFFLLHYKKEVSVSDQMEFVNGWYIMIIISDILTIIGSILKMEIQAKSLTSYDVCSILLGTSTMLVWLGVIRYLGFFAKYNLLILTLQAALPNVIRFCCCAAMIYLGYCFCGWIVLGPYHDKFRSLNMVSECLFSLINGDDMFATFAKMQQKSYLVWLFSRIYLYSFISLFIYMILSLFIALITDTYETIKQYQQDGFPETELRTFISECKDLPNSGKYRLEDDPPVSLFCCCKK
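Material: TRPML3-YFP stable HEK293 cells | Dosing: One concentration, 3 µM nominal, 0.3% DMSO | Timing: 125 s total fluorescence read per well | Technique: Fluo-8 calcium dye fluorescence, ex 470-495, em 515-575 nm | Measure: Percent activation from peak-to-basal fluorescence ratio, scaled between DMSO and carbachol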
The depositor's hits bear a star; nt = no result given. An excerpt weighted towards active compounds, which were near 2.1% of everything screened.

SMILES	IMP-1 inhibitor	TRPN1 ag	CRFBP-R2 agonist	VIM-2 inhibitor	CRFR2-BP antag	TRPML3 ag
COc1ccc(C(=O)O/N=C(\N)Cc2ccc(Cl)cc2)cc1OC	-5	0	-1	-2	9	0
O=C(CCN1CCC(c2cccs2)=N1)c1cccs1	0	3	69*	-2	-53	1
O=C(Nc1cccc2ccccc12)N1CC=CCC1	3	-1	0	-3	88*	0
COc1ccc(CNC(=O)C(c2ccco2)N(C(=O)c2snc(C(N)=O)c2N)c2ccccc2OC)cc1 (centres undefined)	-1	nt	0	-2	7	nt
COc1ccccc1C(=O)Nc1ccccc1SC(=O)c1ccccc1OC	-3	nt	1	-3	7	nt
O=[N+]([O-])c1ccc(/C=C/C2=NN(c3ccccc3)C(c3ccco3)C2)o1 (centres undefined)	5.5*	23*	66*	5	-95	21*
Nc1ccc2cccc(O)c2c1	nt	nt	5	nt	7	nt
COc1ccc(/C=C/C(=O)OCC(=O)c2c(N)n(C)c(=O)n(C)c2=O)cc1	-2	0	-1	-2	-26	1
CC(C)N(C(=O)C[n+]1ccsc1N)c1ccccc1	-2	0	-2	-1	59*	1
Cc1cccc(CCN2C(Nc3ccccc3)=NC[C@@H]2CC(C)C)c1	nt	nt	111*	nt	21	nt
O=C1S/C(=C\c2ccc(N3CCOCC3)o2)C(=O)N1Cc1c(F)cccc1Cl	2	1	16	1	-29	1
O=C(NC1CCCc2ccccc21)c1cccc(S(=O)(=O)N2CCOCC2)c1 (centres undefined)	-4	-2	-2	-6	11	0
Oc1c(CN2CCOCC2)cc(COCc2ccccc2)c2cccnc12	-6	0	1	7.7*	-32	0
CCc1c(C)c2ccc(OCC(=O)N(C)C)c(C)c2oc1=O	-5	2	-1	9.8*	19	1
CN(C)C(=O)/C(=C\c1ccc(-c2cccc([N+](=O)[O-])c2)o1)NC(=O)c1ccccc1	1	0	0	9.2*	22	0
CCOc1ccc(C2OCCC(C)O2)cc1OC (centres undefined)	nt	nt	0	nt	-10	nt
O=C(NCC(=O)N1CCN(c2ccccc2)CC1)c1ccco1	-4	nt	0	-2	-20	nt
COC(=O)c1sccc1NC(=O)C1CC(C)=C(C)CC1C(=O)O (centres undefined)	0	0	0	8.4*	0	0
N#Cc1c(Cl)nc2c(c1C#N)CCCC2	-2	1	-2	-2	107*	0
O=C(O)C1C2C=CC3(O2)C1C(=O)N1c2ccccc2C2OCCC2C13 (centres undefined)	1	0	0	11*	8	0
Cc1ccc(CCNC(=O)CN2C(=O)COc3ccc(S(=O)(=O)N4CCOCC4)cc32)cc1	1	nt	-1	-1	21	nt
CCCCNC(=O)CSc1nnc(Cc2ccccc2)n1CC	4.5*	-1	-3	-1	3	0
CCCCOc1ccc(/C=C/C(=O)N(CC)CC(=O)Nc2ccc3c(c2)OCCO3)cc1OC	nt	nt	1	nt	6	nt
Cc1cc(C)nc(NC(=O)CN2C(=O)c3ccccc3S2(=O)=O)n1	nt	nt	0	nt	-4	nt
Cc1cc(=O)oc2cc(OC(C)C(=O)NC3CCN(Cc4ccccc4)CC3)ccc12 (centres undefined)	-2	nt	0	0	4	nt
SMILES	IMP-1 inhibitor	TRPN1 ag	CRFBP-R2 agonist	VIM-2 inhibitor	CRFR2-BP antag	TRPML3 ag
COc1ccc(CNC(=O)CN2CCN(S(=O)(=O)c3cc(Br)ccc3Br)CC2)cc1OC	nt	nt	-1	nt	60*	nt
Cc1cc(C(c2ccc(O)cc2)c2cc(C)c(O)cc2C)c(C)cc1O	-2	nt	69*	-2	-65	nt
COc1ccc(C(=O)NC(=S)Nc2cccc3cc(O)ccc23)cc1OC	4.5*	nt	0	0	-4	nt
COc1cccc(-c2cccc(NC(=O)C3CCN(C4CCOCC4)CC3)c2)c1	1	nt	-1	0	1	nt
CC1CCN(S(=O)(=O)c2ccc(NC(=O)[C@@H]3CCCN3C(=O)c3cccs3)cc2)CC1	nt	nt	-1	nt	-9	nt
CCN1CCc2c(sc(NC(=O)c3ccc(S(=O)(=O)N(C)c4ccccc4)cc3)c2C(=O)NC)C1	3	nt	162*	0	-146	nt
COc1ccc(-c2cc(C(F)(F)F)n3nc(C(=O)NCc4ccco4)cc3n2)cc1OC	-1	-1	2	8.7*	-25	0
CCN(c1ccc(N=Cc2c(O)n(Cc3ccc(OC)cc3)c(=O)c3ccccc23)cc1)C(C)C	-3	0	127*	-2	-99	1
CSCCC(NC(=O)c1ccccc1Cl)C(=O)N1CC(C)OC(C)C1 (centres undefined)	nt	nt	0	nt	0	nt
Cc1ccc(S(=O)(=O)N[C@H](C(=O)OCC(=O)N2N=C(c3ccc(Cl)cc3)CC2c2ccco2)C(C)C)cc1 (some centres undefined)	-1	0	58*	-1	-63	0
CC1=C(C#N)C(=O)NC(C)(C)C1	2	0	17	2	54*	0
COc1ccc(NC(=O)c2ccc(S(=O)(=O)N3CCCC3)cc2)cc1OC	nt	nt	0	nt	4	nt
CSc1ccccc1NC(=O)c1cc(-c2cccnc2)nc2ccc(Br)cc12	6.3*	-1	2	-1	36	0
COc1cccc(/C=N/NC(=S)Nc2cccc(C(=O)O)c2)c1	-2	1	-1	9.1*	17	0
Cc1ccc2c(CC(=O)Nc3sccc3C(N)=O)coc2c1	-3	2	95*	-5	-58	0
COc1ccc(N=Cc2c(O)c3ccccc3n2C(C)=O)cc1	-4	3	99*	-2	-67	1
Cc1ccc(CC2C(=O)N(c3ccccc3)C(=O)C2C)cc1 (centres undefined)	-1	nt	0	-1	3	nt
Cc1cc(C)c(S(=O)(=O)ON2C(=O)c3ccccc3C2=O)cc1C	-2	0	3	2	12	0
COc1ccccc1N1CCN(C(c2ccc(Cl)cc2)c2nnnn2C(C)(C)C)CC1 (centres undefined)	-4	0	-2	-4	119*	1
COc1cccc(NC(=O)Cn2c3ccccc3c3nc4n(c(=O)c32)CCCS4)c1	4.8*	nt	-2	2	12	nt
O=C1c2cccc3c([N+](=O)[O-])ccc(c23)C(=O)N1O	2	nt	11	8.8*	-6	nt
CS(=O)(=O)c1ccc(Cl)c(NC(=O)c2cc(S(=O)(=O)N3CCOCC3)ccc2N2CCCC2)c1	nt	nt	0	nt	7	nt
CC(=O)Nc1ccc(S(=O)(=O)NC2CC2)cc1	-1	nt	1	-2	6	nt
